The record followed here is ChEMBL document CHEMBL1136866, “Synthesis, antiplatelet and in silico evaluations of novel N-substituted-phenylamino-5-methyl-1H-1,2,3-triazole-4-carbohydrazides” (Bioorg Med Chem, 2009).

In brackets after ≈: the same amount, converted by molar mass. Activity calls are given as the source filed them. The rule behind the calls is not given here. A value given as a limit tells only on which side of the number the result lay.

What all share (assay type): functional
The nature of assay [1]: Antiplatelet activity in human citreated platelet rich plasma assessed as inhibition of adrenaline-induced platelet aggregation preincubated before adrenaline challenge. Put shortly: (§1)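 Human PRP prepared by whole-blood centrifugation (120g, 5 min, room temperature) and adjusted to 3.0 × 10^5 platelets/μL using homologous platelet-poor plasma (1500g, 5 min). Compound at 1–500 μg ml−1, or DMSO (final 1%), preincubated with PRP 2 min at 37 °C before agonist (ADP, adrenaline or arachidonic acid). IC50 in μg ml−1 from aggregation inhibition, assayed within 3 h of sampling.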

Assay [2] is described as follows: Antiplatelet activity in human citreated platelet rich plasma assessed as inhibition of adenosine diphosphate-induced platelet aggregation preincubated before adenosine diphosphate challenge. The method in brief:
as §1

Assay [3] in a line: Antiplatelet activity in human citreated platelet rich plasma assessed as inhibition of arachidonic acid-induced platelet aggregation preincubated before arachidonic acid challenge. The method in brief: as §1
A short description of assay [4]: Antiplatelet activity in human citreated platelet rich plasma assessed as inhibition of arachidonic acid-induced platelet aggregation at 100 ug/ml preincubated before arachidonic acid challenge. The method in brief:
(§2)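 Human PRP from whole blood spun 120g, 5 min, room temperature; platelet count set to 3.0 × 10^5/μL with homologous platelet-poor plasma (1500g, 5 min). PRP preincubated 2 min at 37 °C with compound at 100 μg ml−1 or DMSO solvent (final 1%), then agonist added (ADP, adrenaline or arachidonic acid). Read-out: % inhibition of aggregation, measured within 3 h of blood sampling.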

Another assay deals with Platelet. Kind of assay: Antiplatelet activity in human citreated platelet rich plasma assessed as inhibition of adrenaline-induced platelet aggregation at 100 ug/ml preincubated before adrenaline challenge. Put shortly: as §2
Assay [5] can be described thus: Antiplatelet activity in human citreated platelet rich plasma assessed as inhibition of adenosine diphosphate-induced platelet aggregation at 100 ug/ml preincubated before adenosine diphosphate challenge. The method in brief: as §2

On to `Cc1c(C(=O)N/N=C/c2ccc(Br)s2)nnn1Nc1ccc(Cl)cc1`, for which the values for the IC50 in assay [1], in assay [2] and in assay [3] were 144 µg/mL (≈ 328 µM), 332 µg/mL (≈ 756 µM) and 9.1 µg/mL (≈ 20.7 µM), respectively. The inhibition at 100 µg/mL in assay [4] is ≥ 50%.

Take `CC(=O)Oc1ccccc1C(=O)O` [ASPIRIN]: the IC50 in assay [1] was 11.7 µg/mL (≈ 64.9 µM); in assay [2], 21.5 µg/mL (≈ 119 µM); in assay [3], 32.5 µg/mL (≈ 180 µM).

Consider `Cc1c(C(=O)N/N=C/c2ccc([N+](=O)[O-])o2)nnn1Nc1ccccc1`, for which the IC50 in assay [1] was 8.9 µg/mL (≈ 25 µM); in assay [2] it was 11.6 µg/mL (≈ 32.6 µM); in assay [3], 169 µg/mL (≈ 476 µM). Further, the inhibition result in the assay with Platelet is “Active”. For the same compound, the inhibition at 100 µg/mL in assay [5] was > 50%.

As for `Cc1c(C(=O)N/N=C/c2ccncc2)nnn1Nc1ccc(Cl)cc1`, the results for the IC50 in assay [1], in assay [2] and in assay [3] were 145 µg/mL (≈ 406 µM), 169 µg/mL (≈ 474 µM) and 33.1 µg/mL (≈ 93 µM), respectively. In assay [4], the inhibition at 100 µg/mL is ≥ 50%.

As to `Cc1c(C(=O)N/N=C/c2ccccc2)nnn1Nc1ccccc1`, the IC50 amounted to 9.6 µg/mL (≈ 30 µM) in assay [1], 19 µg/mL (≈ 59.4 µM) in assay [2] and 230 µg/mL (≈ 718 µM) in assay [3]. For the same compound, in the assay with Platelet, the inhibition entry was “Active”. In addition, the inhibition at 100 µg/mL in assay [5] was > 50%.

`Cc1c(C(=O)N/N=C/c2ccccc2)nnn1Nc1ccc(Cl)cc1`: the figures for the IC50 in assay [1], in assay [2] and in assay [3] were 28.9 µg/mL (≈ 81.5 µM), 180 µg/mL (≈ 508 µM) and 32.2 µg/mL (≈ 90.8 µM), respectively. Besides, the inhibition result with Platelet is “Active”. Further, the inhibition at 100 µg/mL in assay [4] is ≥ 50%.

Regarding `Cc1c(C(=O)N/N=C/c2ccco2)nnn1Nc1ccc(Cl)cc1`, the IC50 was 7.8 µg/mL (≈ 22.6 µM) in assay [1], 261 µg/mL (≈ 757 µM) in assay [2] and 8.9 µg/mL (≈ 25.8 µM) in assay [3]. In addition, in the assay on Platelet, the inhibition entry is “Active”. Besides, in assay [4], the inhibition at 100 µg/mL was ≥ 50%.

With `Cc1c(C(=O)N/N=C/c2ccco2)nnn1Nc1ccccc1`, the IC50 is 20.1 µg/mL (≈ 64.8 µM) in assay [1], 338 µg/mL (≈ 1090 µM) in assay [2] and 112 µg/mL (≈ 359 µM) in assay [3]. In addition, the inhibition entry in the assay on Platelet is “Active”.

In the case of `Cc1c(C(=O)N/N=C/c2ccc(Br)s2)nnn1Nc1ccccc1`, the IC50 in assay [1] came out at 13.4 µg/mL (≈ 33.1 µM); in assay [2] it was 317 µg/mL (≈ 782 µM); in assay [3], 9.1 µg/mL (≈ 22.5 µM). In the assay on Platelet, the inhibition entry was “Active”. For the same compound, the inhibition at 100 µg/mL in assay [4] was ≥ 50%.

In the case of `Cc1c(C(=O)N/N=C/c2ccc([N+](=O)[O-])o2)nnn1Nc1ccc(Cl)cc1`, the values for the IC50 in assay [1], in assay [2] and in assay [3] were 147 µg/mL (≈ 377 µM), 136 µg/mL (≈ 350 µM) and 35.5 µg/mL (≈ 91.1 µM), respectively. Moreover, in assay [4], the inhibition at 100 µg/mL is ≥ 50%.

With `Cc1c(C(=O)N/N=C/c2ccncc2)nnn1Nc1ccccc1`, the IC50 was 161 µg/mL (≈ 501 µM) in assay [1], 278 µg/mL (≈ 864 µM) in assay [2] and 8.8 µg/mL (≈ 27.4 µM) in assay [3]. In addition, in assay [4], the inhibition at 100 µg/mL is ≥ 50%.
